This data set has as its system MS2 coat protein. Description: apparent Kd, MS2 coat protein; higher = weaker binding; RNA-MaP array; tryptophan 2.4 mM where present. The method, boiled down: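 The apparent Kd is the median of filtered binding-curve fits, one per cluster, to green signal normalised to red-channel RNA signal and control-cluster median Fmax. The clusters were on Illumina sequencing chips, and stalled E. coli RNA polymerase had transcribed the designs on them. Titration used SNAP-549-labelled MS2 coat protein from 0.7 or 1.5 nM, doubling to 3 µM, without and then with constant ligand, in 100 mM Tris-HCl pH 7.5, 80 mM KCl, 4 mM MgCl2, BSA, DTT, yeast tRNA and Tween-20.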

[1] abbreviates: designed as: ON switch for tryptophan, no ligand.
Setting [2] is: ligand present: tryptophan, designed as: ON switch for tryptophan.
Setting [3] is: designed as: OFF switch for tryptophan, no ligand.
Setting [4] is: ligand present: tryptophan, designed as: OFF switch for tryptophan.

From the EternaBench riboswitch data come the findings set out here.

A word on the apparent Kd: it is a dissociation constant that holds for the conditions of the assay.

With “GGGUACAUCGCGGCCGCCACUUAUGUAAAUACAUGAGGAUCACCCAUGUCGAUGGAGACAUCGGAGAGGACCGGGUGAUGUACCG”, the “apparent Kd” value reads like this: under setting [1], 36.1 nM; under setting [2], 35.9 nM.

Consider “AGCAACUAGUCGGCCGCCACUCAUAUUACAUGAGGAUCACCCAUGUAUACAUGGUUGUUAUAUUUGAGGACCGGGACAGUUGCAU”, for which the “apparent Kd” value stood at 70.4 nM under setting [1] and 38.1 nM under setting [2].

As for “AAUUCCGGGUCGGCCGCCACUGAUAUGGCGAGUCCUCGAACUUACAUGAGGAUCACCCAUGUAAACAGGACCGGGACCGCAUGGG”, the “apparent Kd” value under setting [3] came to 18.5 nM and the “apparent Kd” value under setting [4] is 49.1 nM.

Regarding “GCCGCUGCCGCGAUAUGUAUGGGUGUGUAACGAGGACCGGUACGGCCGCCACUCGCGAUCGCACAUGAGGAUCACCCAUGUGUCC”, the “apparent Kd” value amounted to 53.7 nM under setting [3] and 78.5 nM under setting [4].

With “AAAUAAACCUCGGCCGCCACUCGCCAUGAGGAUCACCCAUGUAACAUGAGGAUCACCCAUGUACAGAGGACCGGGAGGUCCUAGU”, the “apparent Kd” value by setting is: under setting [1], 73 nM; under setting [2], 100 nM.

On to “CUAAUUAUAUCGGCCGCCACUUACUCAUGAGGUAACAACAUGAGGAUCACCCAUGUUUGAGGAUCAAGGACCGGGAUAUAAUUAG”, for which the “apparent Kd” value is, setting by setting: under setting [1], 28.9 nM; under setting [2], 17 nM.

For “UGACAGAUAACCGCUGGUGCUCUCGAGUUGCGAGGACCGGUACGGCCGCCACUCGACAACAUGAGGAUCACCCAUGUUGCGGGUC”, the “apparent Kd” value is, setting by setting: under setting [3], 102 nM; under setting [4], 49.8 nM.

As for “CCUAUGCAGUCGGCCGCCACUGAGUCCUCAAUAAUAAAUUAAUAUACAUGAGGAUCACCCAUGUACAGGACCGGGACUGUAUAGG”, the “apparent Kd” value under setting [3] turned out to be 205 nM and the “apparent Kd” value under setting [4] was determined as 167 nM.

With “ACACAAUACAUGAGGAUCACCCAUGUAAAACGAGGACCGGUACGGCCGCCACUCGAAUACUGUAAUCCUCGGAAUAUUAAGUGAA”, the “apparent Kd” value by setting is: under setting [3], 41 nM; under setting [4], 35.3 nM.

Consider “UAACAUGAGGAUCACCCAUGUUUGAAGAAACGAGGACCGGUACGGCCGCCACUCGACGAGUGGAUGAAUAGUGGGCUUGUGUGCU”, for which the “apparent Kd” value turned out to be 13.7 nM under setting [1] and 15 nM under setting [2].

For the sequence “UAAUGCAUGACGGCCGCCACUAGAACAUGAGGAUCACCCAUGUACGGCGGCCGUCAUGGGUGGACUAGGACCGGGUCAUGCAUAU”, the “apparent Kd” value under setting [3] stood at 9.23 nM and the “apparent Kd” value under setting [4] is 10.5 nM.

In the case of “GUUAUAUACUCGGCCGCCACUGAGAGAGUCAUGUAAACAUGAGGAUCACCCAUGUAAUAUAUAUACAGGACCGGGAGUAUAGUAA”, the “apparent Kd” value was determined as 14.5 nM under setting [3] and 13 nM under setting [4].

As to “AAUGUAUUCCACAUGAGGAUCACCCAUGUGCGAGGACCGGUACGGCCGCCACUCGGUGUUGGGAUCAGUUCUGAAUACAUUAAUG”, the “apparent Kd” value under setting [3] is 15.9 nM and the “apparent Kd” value under setting [4] was determined as 47.5 nM.

Turning to “AUGCAGAACACGGCCGCCACUCAUUGUAGACAUGAGGAUCACCCAUGUAAUAGGGAUAUUUUAUUGAGGACCGGGUGUAAUGCAA”, the “apparent Kd” value was determined as 51.1 nM under setting [1] and 28.9 nM under setting [2].

Take “UUUGGCGGCGAUCUGGGUUUACCAGAUCGGCGAGGACCGGUACGGCCGCCACUCGUGUUUCUUUGACAUGAGGAUCACCCAUGUA”: the “apparent Kd” value under setting [1] came to 62.5 nM and the “apparent Kd” value under setting [2] came out at 39.1 nM.

As for “AAACAUGAGGAUCACCCAUGUUGAGGAUCACGAGGACCGGUACGGCCGCCACUCGACAUGAGGAUCACCCAUGUGAGGAUCACCC”, the “apparent Kd” value is, setting by setting: under setting [1], 175 nM; under setting [2], 174 nM.

For the sequence “AAUUAUCAGUCGGCCGCCACUGACACAUGAGGAUCACCCAUGUAACUUGGGAUAAAUUUAAUAAACAGGACCGGGACAAAGGCUA”, the “apparent Kd” value came out at 58.8 nM under setting [3] and 49.7 nM under setting [4].

“AACAACUAGUCGGCCGCCACUCAUAAUACAUGAGGAUCACCCAUGUAUACUUGGUUUUUAUAUUUGAGGACCGGGACAGUUGCAU”: the “apparent Kd” value was 11.6 nM under setting [3] and 10.5 nM under setting [4].

Take “CUAUAAGUACCGGUCCUCAGAUCCUCAUGACGAGGACCGGUACGGCCGCCACUCGAAACAUGAGGAUCACCCAUGUAAUAACAUU”: the “apparent Kd” value is, setting by setting: under setting [3], 19.8 nM; under setting [4], 20.2 nM.

As for “ACAUGAGGAUCACCCAUGUACAUCACCCGACGAGGACCGGUACGGCCGCCACUCGGGUAUAUAUAUACAUCGGGUGGUUUUGCAU”, the “apparent Kd” value by setting is: under setting [1], 17.6 nM; under setting [2], 17.3 nM.

“UAAUCCGGUCCUCGAUAACAUGGGUGAAUACGAGGACCGGUACGGCCGCCACUCGAUAACAUGAGGAUCACCCAUGUAAUAAUAA”: the “apparent Kd” value by setting is: under setting [3], 85.7 nM; under setting [4], 84.1 nM.

For the sequence “CGCCACUCGAGUGAUCCUCACGAGUGGCUACGAGGACCGGUACGGCCGCCACUCGAAUUAACAUGAGGAUCACCCAUGUACUCCA”, the “apparent Kd” value runs as follows: under setting [1], 93.6 nM; under setting [2], 19.1 nM.

As for “UAUACAUGGUAUAAAUAUAUAUAUAAGAAACGAGGACCGGUACGGCCGCCACUCGUGCCGGAAACAUGAGGAUCACCCAUGUAUU”, the “apparent Kd” value turned out to be 37.6 nM under setting [3] and 22.8 nM under setting [4].

For “CACAAUUUGUCGGCCGCCACUAAGGUAACUUUUCUCACAUGAGGAUCACCCAUGUGCCCGAAACUUAGGACCGGGAUAAUGGGUG”, the “apparent Kd” value by setting is: under setting [1], 82.4 nM; under setting [2], 45.3 nM.

With “GGAAUAAUGGCGGCCGCCACUAACUCAUAUACAUCAUGUACAUGAGGAUCACCCAUGUAGGUGUAUAGGACCGGGCCAUAAUUCC”, the “apparent Kd” value amounted to 22.4 nM under setting [3] and 38.1 nM under setting [4].

“GACGCAUGAGUUGGAACAGCUCAUGGGUCGCGAGGACCGGUACGGCCGCCACUCGGCUGUACAUGAGGAUCACCCAUGUCAGGGU”: the “apparent Kd” value reads like this: under setting [1], 279 nM; under setting [2], 550 nM.
